Test results from publication PMC2872052 (Peptides, 2010).
Where a SMILES comes first, the peptide text is derived from it. [ ]: non-standard residue; d: D form.

Target: wild type rat secretin receptor (Rattus norvegicus, UniProt P23811)
Assay: cAMP responses in secretin receptor-bearing CHO-SecR cells
Format: cell-based
Settings: for agonist (biological) activity at the secretin receptor, in words: cAMP responses in CHO-SecR cells, relative to maximal response to secretin
In short: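 CHO cells stably expressing wild-type rat secretin receptor, grown 48 h at ~8,000 cells/well, washed twice in PBS, then stimulated 30 min at 37 °C with increasing test-compound concentrations in Krebs-Ringers/HEPES pH 7.4 with 0.2% BSA, 0.1% bacitracin and 1 mM IBMX. Lysis in 6% ice-cold perchloric acid, neutralised to pH 6, cAMP by LANCE. Normalised to maximal secretin response; three experiments in duplicate.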

wild type rat secretin receptor, sequence (P23811 26-449): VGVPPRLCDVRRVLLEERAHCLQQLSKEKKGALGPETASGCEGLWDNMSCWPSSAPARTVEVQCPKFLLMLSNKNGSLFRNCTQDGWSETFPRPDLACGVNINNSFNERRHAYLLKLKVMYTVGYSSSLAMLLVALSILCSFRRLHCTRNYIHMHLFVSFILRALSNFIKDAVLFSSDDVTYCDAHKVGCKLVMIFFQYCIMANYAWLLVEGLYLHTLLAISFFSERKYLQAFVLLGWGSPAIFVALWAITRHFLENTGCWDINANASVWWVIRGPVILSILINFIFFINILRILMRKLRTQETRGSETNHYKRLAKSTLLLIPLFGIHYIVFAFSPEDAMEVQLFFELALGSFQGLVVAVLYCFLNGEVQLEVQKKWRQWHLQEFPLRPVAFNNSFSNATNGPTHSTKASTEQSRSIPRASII

EC50 [µM] | agonist (biological) activity at the secretin receptor, in words | SMILES
21 ± 4.2 | full agonist activity | C[C@@H]1NC(=O)[C@H](C)NC(=O)[C@H](CC(=O)O)NC(=O)[C@H](Cc2c[nH]c3ccccc23)NC(=O)[C@H](C)NC(=O)[C@@H](C)NC1=O [c[AWDAAa]] (cyclo(AA[dA]AWD))
11.7 ± 3 |  | O=C(O)C[C@@H]1NC(=O)[C@H](Cc2c[nH]c3ccccc23)NC(=O)[C@H](CC(=O)O)NC(=O)[C@H](Cc2c[nH]c3ccccc23)NC(=O)[C@@H](CC(=O)O)NC(=O)[C@H](Cc2c[nH]c3ccccc23)NC1=O [c[WDWDWd]] (cyclo(DWDW[dD]W))
23 ± 5.3 | full agonist activity | C[C@@H]1NC(=O)[C@H](C)NC(=O)[C@@H](C)NC(=O)[C@H](C)NC(=O)[C@H](CC(=O)O)NC(=O)[C@H](Cc2c[nH]c3ccccc23)NC1=O [c[AAWDAa]] (cyclo(AAWDA[dA]))
